Test results published in ChEMBL document CHEMBL4665829, “Synthesis, Structure-Activity Relationship, and Antimalarial Efficacy of 6-Chloro-2-arylvinylquinolines” (J Med Chem, 2020).
The source made the active and inactive calls. The calls are words filed in the database; no cut-off is given here.

System: not listed separately
Test: Intrinsic clearance in mouse liver microsomes assessed as parent compound at 1 uM after 60 mins in presence of NADPH by LC-MS analysis
Type: ADME, Microsome
Details: not given
Procedure, shortened: (§1)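 Mouse liver microsomes (0.5 mg/mL final protein) in 0.1 M phosphate, pH 7.4, with compound at 1 μM, 37 °C with shaking. Aliquots were quenched in cold acetonitrile and centrifuged; LC–MS gave parent peak area at 60 min relative to 0 min.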

In order of rising CLH:
1. CN(C)CCNc1cc(/C=C/c2cccc(F)c2)nc2ccc(Cl)cc12  32.1 µL/min/mg
2. Fc1ccc(/C=C/c2cc(NCCCCN3CCOCC3)c3cc(Cl)ccc3n2)cc1F  53.7 µL/min/mg
3. CN(C)CCNc1cc(/C=C/c2ccncc2)nc2ccc(Cl)cc12  62.2 µL/min/mg
4. Fc1ccc(/C=C/c2cc(NCCCCN3CCOCC3)c3cc(Cl)ccc3n2)cc1  62.4 µL/min/mg

System: Plasmodium falciparum
Test: Antiplasmodial activity against late trophozoite synchronized chloroquine-resistant Plasmodium falciparum Dd2 reduction in microbial growth at 6.6 nM measured after 12 hrs by Giemsa staining-based microscopic analysis
Type: functional, organism-based
Details: not given
Procedure, shortened: (§2)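 Dd2 cultures tightly synchronized by magnetic separation and sorbitol were dosed at 5 × EC50 at 6, 18, 30 or 42 h post-invasion. Controls: DHA 50 nM, atovaquone 6.6 nM, DMSO 0.1%. Sampled every 12 h for Giemsa thin smears and for flow cytometry: glutaraldehyde/paraformaldehyde fixation, Triton permeabilization, RNAse, 500 nM YOYO-1, 500,000 events/sample. Three independent biological replicates.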

With `O=C1C(O)=C([C@H]2CC[C@H](c3ccc(Cl)cc3)CC2)C(=O)c2ccccc21` the Activity was “inactive”.

System: Plasmodium falciparum
Test: Antiplasmodial activity against late trophozoite synchronized chloroquine-resistant Plasmodium falciparum Dd2 reduction in microbial growth at 6.6 nM measured after 12 hrs by YOYO-1 staining-based flow cytometric analysis
Type: functional, organism-based
Details: not given
Procedure, shortened: as §2

For `O=C1C(O)=C([C@H]2CC[C@H](c3ccc(Cl)cc3)CC2)C(=O)c2ccccc21`, the Activity was “inactive”.

System: not listed separately
Test: Half life in mouse liver microsomes at 1 uM after 60 mins in presence of NADPH by LC-MS analysis
Type: ADME, Microsome
Details: 1 h
Procedure, shortened: as §1

In order of rising t1/2:
1. Fc1ccc(/C=C/c2cc(NCCCCN3CCOCC3)c3cc(Cl)ccc3n2)cc1  22.2 min
2. CN(C)CCNc1cc(/C=C/c2ccncc2)nc2ccc(Cl)cc12  22.3 min
3. Fc1ccc(/C=C/c2cc(NCCCCN3CCOCC3)c3cc(Cl)ccc3n2)cc1F  25.8 min
4. CN(C)CCNc1cc(/C=C/c2cccc(F)c2)nc2ccc(Cl)cc12  43.2 min

System: Plasmodium falciparum
Test: Antiplasmodial activity against chloroquine-resistant Plasmodium falciparum Dd2 infected in human erythrocytes assessed as reduction in microbial growth after 72 hrs by SYBR green I staining based fluorescence assay
Type: functional, organism-based
Details: Dd2, Erythrocyte
Procedure, shortened: (§3)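 SYBR Green I assay: twofold serial dilutions on P. falciparum cultures at 1% parasitemia, 1% hematocrit, 37 °C, 5% CO₂, 72 h, max 0.1% DMSO. DMSO and CQ as growth and inhibition controls. Plates frozen at −80 °C, thawed, lysed in Tris/saponin/EDTA/Triton buffer with 0.01% SYBR Green I, 1 h dark at room temperature. Fluorescence read at 485 ex/530 em. EC50 by nonlinear dose–response fit.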

In order of falling EC50:
1. CN(C)CCNc1cc(/C=C/c2ccncc2)nc2ccc(Cl)cc12  28.8 nM
2. Fc1ccc(/C=C/c2cc(NCCCCN3CCOCC3)c3cc(Cl)ccc3n2)cc1F  25.5 nM
3. CN(C)CCNc1cc(/C=C/c2cccc(F)c2)nc2ccc(Cl)cc12  5.9 nM
4. Fc1ccc(/C=C/c2cc(NCCCCN3CCOCC3)c3cc(Cl)ccc3n2)cc1  2.4 nM

System: not listed separately
Test: Resistant index, ratio of EC50 for antiplasmodial activity against chloroquine-resistant Plasmodium falciparum Dd2 to antiplasmodial activity against chloroquine-sensitive Plasmodium falciparum 3D7
Type: functional
Details: not given

In order of falling Ratio EC50:
1. Fc1ccc(/C=C/c2cc(NCCCCN3CCOCC3)c3cc(Cl)ccc3n2)cc1F  0.9
2. CN(C)CCNc1cc(/C=C/c2ccncc2)nc2ccc(Cl)cc12  0.5
3. Fc1ccc(/C=C/c2cc(NCCCCN3CCOCC3)c3cc(Cl)ccc3n2)cc1  0.3
4. CN(C)CCNc1cc(/C=C/c2cccc(F)c2)nc2ccc(Cl)cc12  0.3

System: HepG2
Test: Cytotoxicity against human HepG2 cells assessed as reduction in cell viability after 48 hrs by MTS assay
Type: cell-based
Details: HepG2, 48 h
Procedure, shortened: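 HepG2 cells were seeded at 2250 per well and grown 24 h at 37 °C, 5% CO₂. Serial dilutions starting at 25 μM were added for a further 48 h. MTS was then added for 3 h at 37 °C and absorbance read at 490 nm. EC₅₀ came from nonlinear dose–response fits.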

In order of rising EC50:
1. Fc1ccc(/C=C/c2cc(NCCCCN3CCOCC3)c3cc(Cl)ccc3n2)cc1  3550 nM
2. CN(C)CCNc1cc(/C=C/c2cccc(F)c2)nc2ccc(Cl)cc12  4780 nM
3. CN(C)CCNc1cc(/C=C/c2ccncc2)nc2ccc(Cl)cc12  6110 nM
4. Fc1ccc(/C=C/c2cc(NCCCCN3CCOCC3)c3cc(Cl)ccc3n2)cc1F  10400 nM

System: Plasmodium falciparum
Test: Parasiticidal activity against chloroquine-resistant Plasmodium falciparum Dd2 infected in RBC assessed as reduction in parasitemia at 6.6 nM incubated for 48 hrs followed by compound washout and then incubated for 96 hrs by Giemsa staining based microscopic analysis
Type: functional, organism-based
Details: not given
Procedure, shortened: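 Controls: 0.15% DMSO, DHA 50 nM, atovaquone 6.6 nM. Drug removed by three RPMI washes, then parasitemia followed daily for 96 h by Giemsa thin smears. Three independent biological replicates.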

In the case of `O=C1C(O)=C([C@H]2CC[C@H](c3ccc(Cl)cc3)CC2)C(=O)c2ccccc21`, the Activity is reported as “Active”.

System: not listed separately
Test: Selectivity index, ratio of EC50 for cytotoxicity against human HepG2 cells to antiplasmodial activity against chloroquine-resistant Plasmodium falciparum Dd2
Type: toxicity, cell-based
Details: read-out: Ratio EC50

In order of rising selectivity ratio:
1. CN(C)CCNc1cc(/C=C/c2ccncc2)nc2ccc(Cl)cc12  212
2. Fc1ccc(/C=C/c2cc(NCCCCN3CCOCC3)c3cc(Cl)ccc3n2)cc1F  241
3. CN(C)CCNc1cc(/C=C/c2cccc(F)c2)nc2ccc(Cl)cc12  810
4. Fc1ccc(/C=C/c2cc(NCCCCN3CCOCC3)c3cc(Cl)ccc3n2)cc1  1480

System: Plasmodium falciparum
Test: Antiplasmodial activity against chloroquine-sensitive Plasmodium falciparum 3D7 infected in human erythrocytes assessed as reduction in microbial growth after 72 hrs by SYBR green I staining based fluorescence assay
Type: functional, organism-based
Details: 3D7, Erythrocyte
Procedure, shortened: as §3

In order of falling EC50:
1. CN(C)CCNc1cc(/C=C/c2ccncc2)nc2ccc(Cl)cc12  56.6 nM
2. Fc1ccc(/C=C/c2cc(NCCCCN3CCOCC3)c3cc(Cl)ccc3n2)cc1F  27.6 nM
3. CN(C)CCNc1cc(/C=C/c2cccc(F)c2)nc2ccc(Cl)cc12  23 nM
4. Fc1ccc(/C=C/c2cc(NCCCCN3CCOCC3)c3cc(Cl)ccc3n2)cc1  6.9 nM

System: not listed separately
Test: Stability of compound in mouse liver microsomes assessed as parent compound remaining at 1 uM after 60 mins in presence of NADPH by LC-MS analysis
Type: ADME, Microsome
Details: 1 h
Procedure, shortened: as §1

In order of falling Stabilty:
1. CN(C)CCNc1cc(/C=C/c2cccc(F)c2)nc2ccc(Cl)cc12  38.2%
2. Fc1ccc(/C=C/c2cc(NCCCCN3CCOCC3)c3cc(Cl)ccc3n2)cc1F  19.9%
3. CN(C)CCNc1cc(/C=C/c2ccncc2)nc2ccc(Cl)cc12  15.5%
4. Fc1ccc(/C=C/c2cc(NCCCCN3CCOCC3)c3cc(Cl)ccc3n2)cc1  15.4%
